Source: ChEMBL document CHEMBL1125563, “Selective, centrally acting serotonin 5-HT2 antagonists. 1. 2- and 6-substituted 1-phenyl-3-(4-piperidinyl)-1H-indoles” (J Med Chem, 1992)
pIC50: −log10 of the molar value.

Assays:
[1] = molecular target: T1, Adrenergic receptor alpha-1 (Rattus norvegicus, UniProt P15823+P23944+P43140); assay: Displacement of [3H]prazosin from Alpha-1 adrenergic receptor of whole rat brain membranes; type: cell membranes, Membrane
T1 sequence (P15823 whole entry): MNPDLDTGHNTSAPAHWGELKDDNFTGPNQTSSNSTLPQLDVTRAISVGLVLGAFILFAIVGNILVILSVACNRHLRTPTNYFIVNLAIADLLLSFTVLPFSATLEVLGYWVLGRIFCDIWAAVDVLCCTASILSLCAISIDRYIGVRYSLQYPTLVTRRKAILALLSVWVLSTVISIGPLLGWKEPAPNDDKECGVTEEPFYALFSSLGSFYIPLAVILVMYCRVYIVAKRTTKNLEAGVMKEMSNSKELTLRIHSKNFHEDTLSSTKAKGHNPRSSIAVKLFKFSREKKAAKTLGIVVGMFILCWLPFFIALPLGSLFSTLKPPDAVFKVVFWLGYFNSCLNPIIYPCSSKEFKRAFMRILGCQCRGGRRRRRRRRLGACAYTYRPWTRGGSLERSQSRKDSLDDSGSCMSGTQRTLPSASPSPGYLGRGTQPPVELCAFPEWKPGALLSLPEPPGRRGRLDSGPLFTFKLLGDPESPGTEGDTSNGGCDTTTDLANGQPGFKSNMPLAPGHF
T1 sequence (P23944 whole entry): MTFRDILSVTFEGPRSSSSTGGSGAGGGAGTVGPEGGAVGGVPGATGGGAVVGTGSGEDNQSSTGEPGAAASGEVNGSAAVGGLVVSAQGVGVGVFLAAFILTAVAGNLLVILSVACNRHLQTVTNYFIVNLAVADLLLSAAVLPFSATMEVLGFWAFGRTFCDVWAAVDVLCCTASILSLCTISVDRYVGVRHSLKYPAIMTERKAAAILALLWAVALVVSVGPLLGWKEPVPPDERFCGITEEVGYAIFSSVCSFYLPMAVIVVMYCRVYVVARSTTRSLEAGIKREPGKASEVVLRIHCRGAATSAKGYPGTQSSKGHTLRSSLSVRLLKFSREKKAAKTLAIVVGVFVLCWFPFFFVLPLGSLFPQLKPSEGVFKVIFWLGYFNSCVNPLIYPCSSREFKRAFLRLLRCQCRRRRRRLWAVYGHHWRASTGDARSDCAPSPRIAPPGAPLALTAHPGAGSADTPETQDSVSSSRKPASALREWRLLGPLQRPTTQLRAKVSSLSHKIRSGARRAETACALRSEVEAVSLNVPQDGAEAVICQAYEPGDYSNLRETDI
T1 sequence (P43140 whole entry): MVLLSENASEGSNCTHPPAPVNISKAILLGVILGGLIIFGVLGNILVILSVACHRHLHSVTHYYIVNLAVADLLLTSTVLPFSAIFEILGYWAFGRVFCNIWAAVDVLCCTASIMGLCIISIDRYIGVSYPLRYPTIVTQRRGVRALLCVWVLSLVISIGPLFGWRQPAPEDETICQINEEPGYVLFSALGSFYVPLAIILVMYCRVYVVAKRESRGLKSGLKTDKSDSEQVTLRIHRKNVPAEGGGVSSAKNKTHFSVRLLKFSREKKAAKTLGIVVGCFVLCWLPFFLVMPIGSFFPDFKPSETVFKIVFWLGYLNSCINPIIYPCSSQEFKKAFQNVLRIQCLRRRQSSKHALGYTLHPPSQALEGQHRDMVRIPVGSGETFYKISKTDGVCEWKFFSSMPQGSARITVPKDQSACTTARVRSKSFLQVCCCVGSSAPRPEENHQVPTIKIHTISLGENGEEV
In short: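 α1 adrenoceptor binding measured as displacement of [3H]prazosin from whole rat brain membranes. Five test-drug concentrations spanning three decades in triplicate, two full curves; IC50 from log concentration-effect curves, logarithmic mean of at least two determinations.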

Mus musculus [2] = species on record: Mus musculus; assay: Compound was evaluated for the inhibition of isolation-induced aggression at a threshold of 180 seconds; type: functional
In short: (§1)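 Isolated male NMRI mice (3 weeks) trained to attack a nonaggressive intruder of the same strain; only mice with attack latency <25 s included. Pretested just before dosing and 2 h after sc test substance; observation maximum 180 s; at least eight mice per dose.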

Mus musculus [3] = species on record: Mus musculus; assay: Compound was evaluated for the inhibition of isolation-induced aggression at a threshold of, 90 seconds; type: functional; in short: as §1
Rattus norvegicus [4] = assay: Compound was evaluated for the inhibition of quipazine-induced head twitches after 2 h (administered subcutaneously); 0.064-0.18; type: functional; settings: sc
Rattus norvegicus [5] = assay: Compound was evaluated for the inhibition of quipazine-induced head twitches after 24 hr (administered subcutaneously); 0.017-0.16; type: functional; settings: sc
Rattus norvegicus [6] = assay: Compound was evaluated for the inhibition of quipazine-induced head twitches after 24 hr (administered perorally); 0.026-0.12; type: functional; settings: po
Rattus norvegicus [7] = assay: Compound was evaluated for the inhibition of pergolide-induced reactions after 2 hr (administered subcutaneously); type: functional; settings: sc
In short: (§2)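 Male Wistar rats with unilateral 6-OHDA lesions; test drug sc 2 h before pergolide (0.05 µmol/kg sc) to induce contralateral circling. Effect of each dose expressed as percent of mean of control sessions 1 week before and 1 week after, per rat; at least four rats per dose; ED50 by log-probit analysis.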

[8] = molecular target: Serotonin 2 (5-HT2) receptor (Rattus norvegicus, UniProt P30994+P08909+P14842); assay: Displacement of [3H]ketanserin from 5-hydroxytryptamine 2 receptor from rat cortical membranes.; type: cell membranes, Membrane
In short: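 [3H]ketanserin displacement from rat cortical membranes (5-HT2). Five concentrations across three decades in triplicate, two full curves; IC50 estimated on a log-concentration scale, given as logarithmic mean of at least two determinations.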

D(2) dopamine receptor = D(2) dopamine receptor (Rattus norvegicus, UniProt P61169); assay: Displacement of [3H]-spiperone from Dopamine receptor D2 from rat striatal membranes; type: cell membranes, Membrane
Chain of D(2) dopamine receptor (P61169 whole entry): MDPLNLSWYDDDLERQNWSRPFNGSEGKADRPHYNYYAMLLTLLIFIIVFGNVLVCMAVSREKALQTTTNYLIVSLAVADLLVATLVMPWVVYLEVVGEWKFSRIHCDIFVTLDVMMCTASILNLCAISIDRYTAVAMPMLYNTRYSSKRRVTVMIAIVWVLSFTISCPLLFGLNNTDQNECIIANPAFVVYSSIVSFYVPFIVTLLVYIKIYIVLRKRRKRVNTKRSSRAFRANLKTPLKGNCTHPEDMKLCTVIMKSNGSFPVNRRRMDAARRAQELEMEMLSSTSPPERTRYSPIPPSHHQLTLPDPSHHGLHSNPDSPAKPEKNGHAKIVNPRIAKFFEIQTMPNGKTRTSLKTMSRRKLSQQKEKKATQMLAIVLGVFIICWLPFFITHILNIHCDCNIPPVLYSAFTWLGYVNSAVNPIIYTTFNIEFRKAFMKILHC
In short: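 [3H]spiperone displacement from rat striatal membranes (D2). Five test-drug concentrations over three decades, in triplicate, two full curves; IC50 from log concentration-effect curves, reported as logarithmic mean of at least two determinations.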

Rattus norvegicus [9] = assay: Compound was evaluated for the inhibition of quipazine-induced head twitches after 24 hr (administered subcutaneously); 0.0089-0.12; type: functional; settings: sc
Rattus norvegicus [10] = assay: Compound was evaluated for the inhibition of quipazine-induced head twitches after 24 hr (administered perorally); 0.017-0.18; type: functional; settings: po
Rattus norvegicus [11] = assay: Compound was evaluated for the inhibition of quipazine-induced head twitches after 2 hr (administered subcutaneously); 0.0027-0.073; type: functional; settings: sc
Mus musculus [12] = species on record: Mus musculus; assay: Compound was evaluated for the inhibition of isolation-induced aggression at a threshold of 180 seconds; 4.4-13; type: functional; in short: as §1
Mus musculus [13] = species on record: Mus musculus; assay: Compound was evaluated for the inhibition of isolation-induced aggression at a threshold of, 90 seconds; 3.7-9.4; type: functional; in short: as §1
Rattus norvegicus [14] = assay: Compound was evaluated for the inhibition of quipazine-induced head twitches after 2 hr (administered subcutaneously); 0.022-0.056; type: functional; settings: sc
Rattus norvegicus [15] = assay: Compound was evaluated for the inhibition of quipazine-induced head twitches after 24 hr (administered subcutaneously); 0.014-0.066; type: functional; settings: sc
Rattus norvegicus [16] = assay: Compound was evaluated for the inhibition of quipazine-induced head twitches after 24 hr (administered perorally); 0.020-0.078; type: functional; settings: po
Rattus norvegicus [17] = assay: Compound was evaluated for the inhibition of pergolide-induced reactions after 2 hr (administered subcutaneously); 1.5-8.9; type: functional; settings: sc; in short: as §2

Compound | IC50 [1] | IC50 [8] | pIC50 (D(2) dopamine receptor) | further results
CC(C)N1CCN(CCN2CCC(c3cn(-c4ccc(F)cc4)c4cc(Cl)ccc34)CC2)C1=O | 70 nM | 1.5 nM |  | ED50 (Mus musculus [2]): 2 µmol/kg; ED50 (Mus musculus [3]): 2.3 µmol/kg; ED50 (Rattus norvegicus [4]): 0.11 µmol/kg; ED50 (Rattus norvegicus [5]): 0.052 µmol/kg; ED50 (Rattus norvegicus [6]): 0.055 µmol/kg; ED50 (Rattus norvegicus [7]): > 17 µmol/kg
O=C1NCCN1CCN1CCC(c2cn(-c3ccc(F)cc3)c3cc(C(F)(F)F)ccc23)CC1 | 33 nM | 1.7 nM | 6.59 | 
Cc1ccc2c(C3CCN(CCNC(=O)N(C)C)CC3)cn(-c3ccc(F)cc3)c2c1 | 22 nM | 2.6 nM | 7.42 | 
Cc1ccc2c(C3CCN(CCN4CCN(C(C)C)C4=O)CC3)cn(-c3ccccc3)c2c1 | 120 nM | 2 nM |  | ED50 (Mus musculus [2]): > 11 µmol/kg; ED50 (Mus musculus [3]): > 11 µmol/kg; ED50 (Rattus norvegicus [9]): 0.032 µmol/kg; ED50 (Rattus norvegicus [10]): 0.056 µmol/kg; ED50 (Rattus norvegicus [7]): > 22 µmol/kg; ED50 (Rattus norvegicus [11]): 0.014 µmol/kg
Cc1ccc2c(C3CCN(CCN4CCN(C(C)C)C4=O)CC3)cn(-c3cccc(C(F)(F)F)c3)c2c1 |  | 150 nM |  | 
CC(C)N1CCN(CCN2CCC(c3c[nH]c4cc(Cl)ccc34)CC2)C1=O | 34 nM | 66 nM | 6.70 | 
Cc1ccc2c(C3CCN(CCN4CCN(C(C)C)C4=O)CC3)cn(-c3ccccc3F)c2c1 | 370 nM | 2.5 nM |  | 
Cc1ccc2c(C3CCN(CCN4CCN(C(C)C)C4=O)CC3)cn(-c3cccc(F)c3)c2c1 | 670 nM | 11 nM |  | 
CC(C)N1CCN(CCN2CCC(c3cn(-c4ccc(F)cc4)c4cc(F)ccc34)CC2)C1=O | 13 nM | 1.3 nM | 7.55 | 
CN(C)C(=O)NCCN1CCC(c2cn(-c3ccc(F)cc3)c3cc(Cl)ccc23)CC1 | 29 nM | 1.3 nM | 7.57 | 
Cc1c(C2=CCN(CCN3CCNC3=O)CC2)c2ccccc2n1-c1ccc(F)cc1 | 23 nM | 1.1 nM | 6.80 | 
O=C1NCCN1CCN1CCC(c2cn(-c3ccc(F)cc3)c3cc(Cl)ccc23)CC1 | 9.6 nM | 1.4 nM | 7.25 | 
O=C1NCCN1CCN1CCC(c2cn(-c3ccc(F)cc3)c3ccc(Cl)cc23)CC1 [SERTINDOLE] | 3.4 nM |  |  | ED50 (Mus musculus [12]): 7.5 µmol/kg; ED50 (Mus musculus [13]): 5.9 µmol/kg; ED50 (Rattus norvegicus [14]): 0.035 µmol/kg; ED50 (Rattus norvegicus [15]): 0.03 µmol/kg; ED50 (Rattus norvegicus [16]): 0.039 µmol/kg; ED50 (Rattus norvegicus [17]): 3.7 µmol/kg
